The results in this text go back to PMC9926453 (Medicinal Chemistry Research, 2023).

Format in all cases: cell-based
In data set [1] the test system is MCF-7 breast cancer cells. As to the kind of experiment: MTT antiproliferative assay, MCF-7. Particulars: Homo sapiens, MCF7, 24 h, read-out: Antiproliferative activity (IC50) MCF-7. The essentials: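 Cells seeded at 2×10^3 per well and left 24 h to adhere, then exposed to test compound (0–100 µM, final) for 24 h at 37 °C. MTT added for 4 h, a second MTT addition followed by overnight incubation, and absorbance read at 540 nm. Growth compared with untreated cells; IC50 derived from dose-response curves.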

For data set [2], the system named is MDA-MB-231/ADR breast cancer cells. As to the kind of experiment: MTT antiproliferative assay, MDA-MB-231/ADR. To be noted: Homo sapiens, MDA-MB-231, 24 h, read-out: Antiproliferative activity (IC50) MDA-MB-231/ADR. The method, boiled down:
(§1)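 Cells were seeded at 2×10^3 per well and left to adhere for 24 h. Test compound was then added at 0–100 µM final, and cells were incubated for 24 h at 37 °C. MTT was added for 4 h, […]. Absorbance was read at 540 nm and growth compared with untreated cells. IC50 was taken from a dose-response curve.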
(Tetrazolium assays rely on reduction of a dye to a coloured formazan, in cell work by metabolically active cells.)

For data set [3], the system named is MDA-MB-231 breast cancer cells. Description: MTT antiproliferative assay, MDA-MB-231. To be noted: Homo sapiens, MDA-MB-231, 24 h, read-out: Antiproliferative activity (IC50) MDA-MB-231. The essentials: as §1
Data set [4] is described as follows: MTT cytotoxicity towards normal breast cells. To be noted: human, MCF-10A normal breast cells.
Data set [5] deals with normal MCF-10A breast cells. Description: MTT cytotoxicity towards normal breast cells. Particulars: SI: IC50(MCF-10A)/IC50(MCF-7) or IC50(MCF-10A)/IC50(MDA-MB-231).

Take `C[C@@H]1CC[C@H]2[C@@H](C)C(OC(=O)CCCN3C(=O)C(=O)c4ccccc43)O[C@@H]3O[C@@]4(C)CC[C@@H]1[C@]32OO4` (stereo partly drawn) [Hybrid 4a, (3R,5aS,6R,8aS,9R,12R,12aR)-3,6,9-trimethyldecahydro-12H-3,12-epoxy[1,2]dioxepino[4,3-i]isochromen-10-yl 4-(2,3-dioxoindolin-1-yl)butanoate]: the IC50 was determined as 13.6 µM in data set [1], 49.6 µM in data set [2] and 14.9 µM in data set [3]. Further, the IC50 at 24 h in data set [4] was above 100 µM. The “Selectivity index (SI)” value in data set [5] was above 7.33.

Turning to `CCON=C1C(=O)N(CCCC(=O)OC2O[C@@H]3O[C@@]4(C)CC[C@H]5[C@H](C)CC[C@@H]([C@H]2C)[C@@]35OO4)c2ccc(F)cc21` (stereo partly drawn) [Hybrid 5e, (3R,5aS,6R,8aS,9R,12R,12aR)-3,6,9-trimethyldecahydro-12H-3,12-epoxy[1,2]dioxepino[4,3-i]isochromen-10-yl 4-(3-(ethoxyimino)-5-fluoro-2-oxoindolin-1-yl)butanoate], the IC50 in data set [1] was 15.9 µM; in data set [2], above 100 µM; in data set [3], 8.12 µM. This molecule came in with an IC50 at 24 h in data set [4] above 100 µM. Moreover, the “Selectivity index (SI)” value in data set [5] is above 6.29.

For `C[C@@H]1CC[C@H]2[C@@H](C)C(OC(=O)CCCN3C(=O)C(=NOCc4ccccc4)c4cc(F)ccc43)O[C@@H]3O[C@@]4(C)CC[C@@H]1[C@]32OO4` (stereo partly drawn) [Hybrid 5f, (3R,5aS,6R,8aS,9R,12R,12aR)-3,6,9-trimethyldecahydro-12H-3,12-epoxy[1,2]dioxepino[4,3-i]isochromen-10-yl 4-(3-((benzyloxy)imino)-5-fluoro-2-oxoindolin-1-yl)butanoate], the IC50 in data set [1] was 18.3 µM; in data set [2], above 100 µM; in data set [3], above 100 µM. For the same molecule, in data set [4], the IC50 at 24 h was above 100 µM. The “Selectivity index (SI)” value in data set [5] is given as above 5.46.

In the case of `CON=C1C(=O)N(CCCC(=O)OC2O[C@@H]3O[C@@]4(C)CC[C@H]5[C@H](C)CC[C@@H]([C@H]2C)[C@@]35OO4)c2ccc(OC)cc21` (stereo partly drawn) [Hybrid 5i, (3R,5aS,6R,8aS,9R,12R,12aR)-3,6,9-trimethyldecahydro-12H-3,12-epoxy[1,2]dioxepino[4,3-i]isochromen-10-yl 4-(5-methoxy-3-(methoxyimino)-2-oxoindolin-1-yl)butanoate], the IC50 in data set [1], in data set [2] and in data set [3] was above 100 µM throughout.

Take `CCON=C1C(=O)N(CCCC(=O)OC2O[C@@H]3O[C@@]4(C)CC[C@H]5[C@H](C)CC[C@@H]([C@H]2C)[C@@]35OO4)c2ccc(OC)cc21` (stereo partly drawn) [Hybrid 5j, (3R,5aS,6R,8aS,9R,12R,12aR)-3,6,9-trimethyldecahydro-12H-3,12-epoxy[1,2]dioxepino[4,3-i]isochromen-10-yl 4-(3-(ethoxyimino)-5-methoxy-2-oxoindolin-1-yl)butanoate]: the IC50 in data set [1], in data set [2] and in data set [3] was above 100 µM in each case.

In the case of `C[C@@H]1CC[C@H]2[C@@H](C)C(OC(=O)CCCN3C(=O)C(=NOCc4ccccc4)c4ccccc43)O[C@@H]3O[C@@]4(C)CC[C@@H]1[C@]32OO4` (stereo partly drawn) [Hybrid 5c, (3R,5aS,6R,8aS,9R,12R,12aR)-3,6,9-trimethyldecahydro-12H-3,12-epoxy[1,2]dioxepino[4,3-i]isochromen-10-yl 4-(3-((benzyloxy)imino)-2-oxoindolin-1-yl)butanoate], the IC50 is above 100 µM in data set [1], 3.95 µM in data set [2] and 2.39 µM in data set [3]. This molecule displayed an IC50 at 24 h in data set [4] above 100 µM.

Turning to `CCON=C1C(=O)N(CCCC(=O)OC2O[C@@H]3O[C@@]4(C)CC[C@H]5[C@H](C)CC[C@@H]([C@H]2C)[C@@]35OO4)c2ccccc21` (stereo partly drawn) [Hybrid 5b, (3R,5aS,6R,8aS,9R,12R,12aR)-3,6,9-trimethyldecahydro-12H-3,12-epoxy[1,2]dioxepino[4,3-i]isochromen-10-yl 4-(3-(ethoxyimino)-2-oxoindolin-1-yl)butanoate], the figures for the IC50 in data set [1], in data set [2] and in data set [3] were 1.27 µM, 26.8 µM and 15.1 µM, respectively. This molecule also had an IC50 at 24 h in data set [4] above 100 µM. For the same molecule, in data set [5], the “Selectivity index (SI)” value is given as above 78.74.

On to `CON=C1C(=O)N(CCCC(=O)OC2O[C@@H]3O[C@@]4(C)CC[C@H]5[C@H](C)CC[C@@H]([C@H]2C)[C@@]35OO4)c2ccccc21` (stereo partly drawn) [Hybrid 5a, (3R,5aS,6R,8aS,9R,12R,12aR)-3,6,9-trimethyldecahydro-12H-3,12-epoxy[1,2]dioxepino[4,3-i]isochromen-10-yl 4-(3-(methoxyimino)-2-oxoindolin-1-yl)butanoate], for which the values for the IC50 in data set [1], in data set [2] and in data set [3] were 19.1 µM, 52.2 µM and above 100 µM, respectively. In data set [4], this molecule yielded an IC50 at 24 h above 100 µM. Also, the “Selectivity index (SI)” value in data set [5] is listed as above 5.23.

On to `COc1ccc2c(c1)C(=O)C(=O)N2CCCC(=O)OC1O[C@@H]2O[C@@]3(C)CC[C@H]4[C@H](C)CC[C@@H]([C@H]1C)[C@@]24OO3` (stereo partly drawn) [Hybrid 4d, (3R,5aS,6R,8aS,9R,12R,12aR)-3,6,9-trimethyldecahydro-12H-3,12-epoxy[1,2]dioxepino[4,3-i]isochromen-10-yl 4-(5-methoxy-2,3-dioxoindolin-1-yl)butanoate], for which the IC50 came out at 18.1 µM in data set [1], 20.1 µM in data set [2] and 15.1 µM in data set [3]. Moreover, the IC50 at 24 h in data set [4] was above 100 µM. The “Selectivity index (SI)” value in data set [5] is listed as above 5.52.

On to `C[C@@H]1CC[C@H]2[C@@H](C)C(OC(=O)CCCN3C(=O)C(=O)c4cc(F)ccc43)O[C@@H]3O[C@@]4(C)CC[C@@H]1[C@]32OO4` (stereo partly drawn) [Hybrid 4b, (3R,5aS,6R,8aS,9R,12R,12aR)-3,6,9-trimethyldecahydro-12H-3,12-epoxy[1,2]dioxepino[4,3-i]isochromen-10-yl 4-(5-fluoro-2,3-dioxoindolin-1-yl)butanoate], for which the IC50 was 13.1 µM in data set [1], above 100 µM in data set [2] and 50 µM in data set [3]. In data set [4], the IC50 at 24 h is above 100 µM. In addition, the “Selectivity index (SI)” value in data set [5] was above 7.62.

As for `Cc1ccc2c(c1)C(=O)C(=O)N2CCCC(=O)OC1O[C@@H]2O[C@@]3(C)CC[C@H]4[C@H](C)CC[C@@H]([C@H]1C)[C@@]24OO3` (stereo partly drawn) [Hybrid 4c, (3R,5aS,6R,8aS,9R,12R,12aR)-3,6,9-trimethyldecahydro-12H-3,12-epoxy[1,2]dioxepino[4,3-i]isochromen-10-yl 4-(5-methyl-2,3-dioxoindolin-1-yl)butanoate], the IC50 was above 100 µM in data set [1], above 100 µM in data set [2] and 32.9 µM in data set [3].

Turning to `CON=C1C(=O)N(CCCC(=O)OC2O[C@@H]3O[C@@]4(C)CC[C@H]5[C@H](C)CC[C@@H]([C@H]2C)[C@@]35OO4)c2ccc(F)cc21` (stereo partly drawn) [Hybrid 5d, (3R,5aS,6R,8aS,9R,12R,12aR)-3,6,9-trimethyldecahydro-12H-3,12-epoxy[1,2]dioxepino[4,3-i]isochromen-10-yl 4-(3-(methoxyimino)-5-fluoro-2-oxoindolin-1-yl)butanoate], the IC50 in data set [1] is 6.07 µM; in data set [2], above 100 µM; in data set [3] it was above 100 µM. The same molecule displayed an IC50 at 24 h in data set [4] above 100 µM.

For the molecule `CCON=C1C(=O)N(CCCC(=O)OC2O[C@@H]3O[C@@]4(C)CC[C@H]5[C@H](C)CC[C@@H]([C@H]2C)[C@@]35OO4)c2ccc(C)cc21` (stereo partly drawn) [Hybrid 5g, (3R,5aS,6R,8aS,9R,12R,12aR)-3,6,9-trimethyldecahydro-12H-3,12-epoxy[1,2]dioxepino[4,3-i]isochromen-10-yl 4-(3-(ethoxyimino)-5-methyl-2-oxoindolin-1-yl)butanoate], the IC50 in data set [1], in data set [2] and in data set [3] was above 100 µM in each case.

`COc1ccc2c(c1)C(=NOCc1ccccc1)C(=O)N2CCCC(=O)OC1O[C@@H]2O[C@@]3(C)CC[C@H]4[C@H](C)CC[C@@H]([C@H]1C)[C@@]24OO3` (stereo partly drawn) [Hybrid 5k, (3R,5aS,6R,8aS,9R,12R,12aR)-3,6,9-trimethyldecahydro-12H-3,12-epoxy[1,2]dioxepino[4,3-i]isochromen-10-yl 4-(3-((benzyloxy)imino)-5-methoxy-2-oxoindolin-1-yl)butanoate]: the IC50 in data set [1], in data set [2] and in data set [3] was above 100 µM throughout.

As for `COc1cccc2c1C(=O)c1c(O)c3c(c(O)c1C2=O)C[C@@](O)(C(=O)CO)C[C@@H]3O[C@H]1C[C@H](N)[C@H](O)[C@H](C)O1` [ADR, Adriamycin, reference compound], the results for the IC50 in data set [1], in data set [2] and in data set [3] were 18.9 µM, above 100 µM and 3.38 µM, respectively. Also, the IC50 at 24 h in data set [4] came out at 68.8 µM. For the same molecule, in data set [5], the “Selectivity index (SI)” value is listed as 3.64.

`Cc1ccc2c(c1)C(=NOCc1ccccc1)C(=O)N2CCCC(=O)OC1O[C@@H]2O[C@@]3(C)CC[C@H]4[C@H](C)CC[C@@H]([C@H]1C)[C@@]24OO3` (stereo partly drawn) [Hybrid 5h, (3R,5aS,6R,8aS,9R,12R,12aR)-3,6,9-trimethyldecahydro-12H-3,12-epoxy[1,2]dioxepino[4,3-i]isochromen-10-yl 4-(3-((benzyloxy)imino)-5-methyl-2-oxoindolin-1-yl)butanoate]: the IC50 in data set [1], in data set [2] and in data set [3] was above 100 µM in each case.
